Data taken from ChEMBL document CHEMBL1135187, “The synthesis and effect of fluorinated chalcone derivatives on nitric oxide production” (Bioorg Med Chem Lett, 2002).

Legend:
[1] = target: T1, Nitric oxide synthase, inducible (Mus musculus) (UniProt P29477); assay: Percent inhibition of Nitrite accumulation at a concentration of 10 uM was determined in RAW 264.7 cells; assay type: functional, cell-based
T1 sequence (whole entry): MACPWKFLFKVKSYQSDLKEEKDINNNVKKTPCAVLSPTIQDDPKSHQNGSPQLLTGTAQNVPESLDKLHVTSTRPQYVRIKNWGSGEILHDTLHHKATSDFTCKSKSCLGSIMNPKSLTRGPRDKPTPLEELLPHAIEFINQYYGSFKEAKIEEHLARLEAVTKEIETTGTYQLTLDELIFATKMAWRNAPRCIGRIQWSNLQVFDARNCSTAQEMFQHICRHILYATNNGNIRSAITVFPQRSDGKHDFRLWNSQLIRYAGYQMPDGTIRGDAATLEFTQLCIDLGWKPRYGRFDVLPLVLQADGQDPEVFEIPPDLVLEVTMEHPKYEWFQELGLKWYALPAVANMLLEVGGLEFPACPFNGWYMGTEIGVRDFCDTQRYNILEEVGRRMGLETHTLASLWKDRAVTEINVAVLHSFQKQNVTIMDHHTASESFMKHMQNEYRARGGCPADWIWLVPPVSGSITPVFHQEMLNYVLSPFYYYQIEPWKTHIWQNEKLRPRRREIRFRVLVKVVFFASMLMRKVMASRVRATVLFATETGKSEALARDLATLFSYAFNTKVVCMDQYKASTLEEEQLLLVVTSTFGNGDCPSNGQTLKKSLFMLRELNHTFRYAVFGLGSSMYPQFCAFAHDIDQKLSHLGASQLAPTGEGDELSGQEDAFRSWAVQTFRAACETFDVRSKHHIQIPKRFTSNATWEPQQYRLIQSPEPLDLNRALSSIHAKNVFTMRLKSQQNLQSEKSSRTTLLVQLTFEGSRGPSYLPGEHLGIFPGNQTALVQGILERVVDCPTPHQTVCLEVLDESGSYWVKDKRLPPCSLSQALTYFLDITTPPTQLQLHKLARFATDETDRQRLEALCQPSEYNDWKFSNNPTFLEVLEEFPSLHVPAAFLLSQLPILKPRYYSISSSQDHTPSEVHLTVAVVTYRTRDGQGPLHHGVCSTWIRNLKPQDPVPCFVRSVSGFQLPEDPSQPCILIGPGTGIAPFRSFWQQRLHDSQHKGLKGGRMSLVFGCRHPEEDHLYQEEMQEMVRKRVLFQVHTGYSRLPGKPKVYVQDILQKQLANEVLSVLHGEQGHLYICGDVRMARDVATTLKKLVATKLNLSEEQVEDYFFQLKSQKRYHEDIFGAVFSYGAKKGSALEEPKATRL
Method in brief: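 Nitrite accumulation measured in RAW 264.7 cells at 2 × 10⁶/mL stimulated with E. coli LPS, with compound at 10 µM or vehicle, 37 °C, 20 h. Nitrite read fluorometrically against a sodium nitrite standard curve. Reported as mean±SEM % inhibition (n=6). One-way ANOVA followed by Dunnett's test.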

[2] = target: T2, Nitric oxide synthase, inducible (Mus musculus, UniProt P29477); assay: Inhibitory concentration required to produce 50% inhibition of the response was determined; range-0.541.16 uM; assay type: functional
T2 sequence (P29477 whole entry): T1 sequence (whole entry)
Method in brief: (§1)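 Murine RAW 264.7 macrophages (DMEM, 10% FBS, 2 mM L-glutamine, penicillin/streptomycin) at 2 × 10⁶/mL co-incubated with E. coli LPS and test compound or vehicle, 37 °C, 20 h. Nitrite in the medium measured fluorometrically against a sodium nitrite standard curve. IC50 calculated from at least four significant concentrations and reported with 95% confidence limits. MTT reduction used to check cytotoxicity.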

[3] = target: T2, Nitric oxide synthase, inducible; assay: Inhibitory concentration required to produce 50% inhibition of the response was determined; range-0.150.47 uM; assay type: functional; method in brief: as §1
[4] = target: T2, Nitric oxide synthase, inducible; assay: Inhibitory concentration required to produce 50% inhibition of the response was determined; range-0.811.70 uM; assay type: functional; method in brief: as §1
[5] = target: T2, Nitric oxide synthase, inducible; assay: Inhibitory concentration required to produce 50% inhibition of the response was determined; range-0.431.85 uM; assay type: functional; method in brief: as §1
[6] = target: T2, Nitric oxide synthase, inducible; assay: Inhibitory concentration required to produce 50% inhibition of the response was determined; range-0.431.12 uM; assay type: functional; method in brief: as §1
[7] = target: T2, Nitric oxide synthase, inducible; assay: Inhibitory concentration required to produce 50% inhibition of the response was determined; range-0.461.81 uM; assay type: functional; method in brief: as §1
[8] = target: T2, Nitric oxide synthase, inducible; assay: Inhibitory concentration required to produce 50% inhibition of the response was determined; assay type: functional; method in brief: as §1

Structure (SMILES)	inhibition [1] [%]	other results
COc1cc(OC)c(OC)cc1/C=C/C(=O)c1ccc(C(F)(F)F)cc1	49.3	
COc1ccc(/C=C/C(=O)c2ccc(F)cc2)c(OC)c1	55.7	
COc1cc(OC)c(/C=C/C(=O)c2cccc(C(F)(F)F)c2)c(OC)c1	75	IC50 [2]: 1840 nM
COc1cc(OC)c(OC)cc1/C=C/C(=O)c1cccc(C(F)(F)F)c1	26.7	
COc1ccc(OC)c(/C=C/C(=O)c2ccc(C(F)(F)F)cc2)c1	60.1	
COc1cc(OC)c(/C=C/C(=O)c2ccc(F)cc2)c(OC)c1	63.9	
COc1ccc(/C=C/C(=O)c2ccc(C(F)(F)F)cc2)c(OC)c1	46.8	
COc1cc(/C=C/C(=O)c2ccc(F)cc2)cc(OC)c1OC	94.1	IC50 [8]: 30 nM
COc1cc(OC)c(/C=C/C(=O)c2ccc(C(F)(F)F)cc2)c(OC)c1	43.6	
COc1cc(/C=C/C(=O)c2ccc(C(F)(F)F)cc2)cc(OC)c1OC	55.8	

The next lines start with results.

inhibition [1] [%]	Structure (SMILES)	other results
59	COc1cc(OC)c(/C=C/C(=O)c2ccc(F)cc2F)c(OC)c1	
73.7	COc1cc(OC)c(OC)cc1/C=C/C(=O)c1ccccc1C(F)(F)F	IC50 [3]: 280 nM
76.3	COc1cc(OC)c(/C=C/C(=O)c2ccccc2C(F)(F)F)c(OC)c1	IC50 [4]: 1020 nM
99	COc1ccc(OC)c(/C=C/C(=O)c2ccccc2C(F)(F)F)c1	IC50 [5]: 910 nM
81.7	COc1cc(OC)c(OC)cc1/C=C/C(=O)c1ccc(F)cc1F	IC50 [6]: 640 nM
52.4	COc1ccc(/C=C/C(=O)c2ccc(F)cc2F)cc1OC	
77.5	COc1ccc(/C=C/C(=O)c2ccccc2C(F)(F)F)c(OC)c1	IC50 [7]: 840 nM
